Assay results taken from ChEMBL document CHEMBL1150050, “Antimutagenic agents from natural products” (J Nat Prod, 1992).
The source made the active and inactive calls. The calls are words filed in the database; no cut-off is given here.

Assays:
Salmonella typhimurium [1] = assay: Toxicity in Salmonella Typhimurium TA98 at 75 to 300 ug/plate after 48 to 72 hrs in presence of liver S-9 fraction; assay type: organism-based; conditions: salmonella enterica subsp. enterica serovar typhimurium
Summary of the method: (§1)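 Toxicity plates were set up with bacteria, Ames S-9 preparation and test substance, with histidine in place of 2-aminoanthracene. They were mixed with top agar and incubated 48–72 h.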

Salmonella typhimurium [2] = assay: Toxicity in Salmonella Typhimurium TA100 at 75 to 300 ug/plate after 48 to 72 hrs in presence of liver S-9 fraction; assay type: organism-based; conditions: salmonella enterica subsp. enterica serovar typhimurium; summary of the method: as §1
Salmonella typhimurium [3] = assay: Antimutagenic activity in Salmonella Typhimurium TA98 assessed as inhibition of 2-aminoanthracene-induced mutation at 75 ug/plate after 48 to 72 hrs by Ames assay in presence of liver S-9 fraction; assay type: functional, organism-based; conditions: Salmonella enterica subsp. enterica serovar Typhimurium
Summary of the method: (§2)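 Bacteria were combined with Ames S-9 metabolic activation preparation, test substance in DMSO and 2-aminoanthracene at 2.5 μg/plate, mixed with top agar and incubated 48–72 h. Mutagenicity inhibition was assessed relative to 2-aminoanthracene.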

Salmonella typhimurium [4] = assay: Antimutagenic activity in Salmonella Typhimurium TA98 assessed as inhibition of 2-aminoanthracene-induced mutation at 150 ug/plate after 48 to 72 hrs by Ames assay in presence of liver S-9 fraction; assay type: functional, organism-based; conditions: Salmonella enterica subsp. enterica serovar Typhimurium; summary of the method: as §2
Salmonella typhimurium [5] = assay: Antimutagenic activity in Salmonella Typhimurium TA100 assessed as inhibition of ethyl methanesulfonate-induced mutation at 300 ug/plate after 48 to 72 hrs by Ames assay in presence of liver S-9 fraction; assay type: functional, organism-based; conditions: Salmonella enterica subsp. enterica serovar Typhimurium
Salmonella typhimurium [6] = assay: Antimutagenic activity in Salmonella Typhimurium TA100 assessed as inhibition of ethyl methanesulfonate-induced mutation at 32 to 300 ug/plate after 48 to 72 hrs by Ames assay in presence of liver S-9 fraction; assay type: functional, Salmonella enterica subsp. enterica serovar Typhimurium; design: scale not given: the % may be the effect or the level left
Salmonella typhimurium [7] = assay: Toxicity in Salmonella Typhimurium TA98 at 75 to 600 ug/plate after 48 to 72 hrs in presence of liver S-9 fraction; assay type: organism-based; conditions: salmonella enterica subsp. enterica serovar typhimurium; summary of the method: as §1
Salmonella typhimurium [8] = assay: Toxicity in Salmonella Typhimurium TA100 at 75 to 600 ug/plate after 48 to 72 hrs in presence of liver S-9 fraction; assay type: organism-based; conditions: salmonella enterica subsp. enterica serovar typhimurium; summary of the method: as §1

| Compound | Activity (Salmonella typhimurium [1]) | Activity (Salmonella typhimurium [2]) | Activity (Salmonella typhimurium [3]) | Activity (Salmonella typhimurium [4]) | Activity (Salmonella typhimurium [5]) | Activity (Salmonella typhimurium [6]) | Activity (Salmonella typhimurium [7]) | Activity (Salmonella typhimurium [8]) |
| --- | --- | --- | --- | --- | --- | --- | --- | --- |
| CC1(C)[C@@H](Br)CC[C@@]2(C)Oc3cc(Br)c(O)cc3C[C@@H]12 [CYMOBARBATOL] | Non-toxic | Non-toxic | Active | Active | Active | 80% | – | – |
| CC(C)=CCC/C(C)=C/Cc1cc(O)c(Br)cc1O [CYMOPOL] | – | – | – | – | – | – | Toxic | Toxic |
| CC1(C)[C@@H](Br)CC[C@]2(C)Oc3cc(Br)c(O)cc3C[C@@H]12 | Non-toxic | Non-toxic | Active | Active | Active | 80% | – | – |
